The full list was thinned out, with hits kept by preference.
KDM4C inh: KDM4C (human) demethylase inhibition. GST-KDM4C 2-372, H3K9me3 peptide, LANCE TR-FRET. inhibition, % at 12.5 µM. hit rate 0.15% among 96,000. AID 720574;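 active means mean replicate inhibition above about 25%, with at least 55% of replicates also reaching it, limit read from the data, passing the limit was not always enough; inconclusive means only one of those two conditions met; inactive means neither condition met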
Target sequence (Q9H3R0 2-372 limits assumed): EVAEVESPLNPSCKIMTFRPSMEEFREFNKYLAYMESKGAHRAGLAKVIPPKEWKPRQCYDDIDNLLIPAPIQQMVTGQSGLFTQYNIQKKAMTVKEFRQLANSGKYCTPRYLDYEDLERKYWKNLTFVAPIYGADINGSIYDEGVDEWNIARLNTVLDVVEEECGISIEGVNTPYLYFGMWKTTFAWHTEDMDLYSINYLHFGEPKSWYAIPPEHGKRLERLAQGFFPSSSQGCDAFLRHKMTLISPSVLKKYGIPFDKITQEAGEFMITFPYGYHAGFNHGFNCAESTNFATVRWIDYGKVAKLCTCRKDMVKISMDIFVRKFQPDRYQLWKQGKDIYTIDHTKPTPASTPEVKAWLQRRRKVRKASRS
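System: N-terminal GST-fused human GASC-1 (KDM4C) fragment, residues 2-372; amount: enzyme final amount 10 nM; incubation: reaction 30 min RT, detection step 1 h RT; medium: HEPES buffer, pH 7.5, plus ascorbate; technique: LANCE TR-FRET, Eu antibody, ULight-streptavidin, EDTA, ex 340 nm, em 618/671 nm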
T cruzi growth-1: inhibitors of T. cruzi proliferation | T. cruzi beta-gal in NIH3T3, GalScreen luminescence, 90 h | inhibition, % at 8.34 µM | hit rate 5.9% among 77,000 | AID 624255;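 active means mean inhibition above about 93%, with at least 55% of replicates each passing it, limit read from the data, passing the limit was not always enough; inconclusive means only one of those two conditions holds; inactive means neither condition holds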
IDH1 R132H inh: inhibitors of human IDH1 R132H; inhibition, % at 10 µM; hit rate 0.18% among 70,000; IDH1 R132H reductase, diaphorase/resazurin fluorescence, 60 min; in the data active means inhibition above about 34%; inconclusive means no clear call, values can overlap the other calls; inactive means below about 11%;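 further: 0% = DMSO and 100% = no enzyme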
Target sequence (O75874 whole entry R132H): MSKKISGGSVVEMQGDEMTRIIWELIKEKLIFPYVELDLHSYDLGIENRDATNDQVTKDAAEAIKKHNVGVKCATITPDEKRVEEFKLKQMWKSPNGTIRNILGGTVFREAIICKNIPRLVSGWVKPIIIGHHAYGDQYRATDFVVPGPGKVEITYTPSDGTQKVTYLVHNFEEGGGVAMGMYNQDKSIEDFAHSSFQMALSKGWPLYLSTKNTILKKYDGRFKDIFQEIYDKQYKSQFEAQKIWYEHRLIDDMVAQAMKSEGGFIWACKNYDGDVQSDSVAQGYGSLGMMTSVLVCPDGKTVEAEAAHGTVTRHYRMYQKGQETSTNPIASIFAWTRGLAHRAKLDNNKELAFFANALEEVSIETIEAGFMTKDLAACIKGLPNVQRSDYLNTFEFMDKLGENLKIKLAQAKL
T cruzi growth-2: blocks T. cruzi growth in NIH3T3 host cells; shares compounds with T cruzi growth-1; inhibition, % at 8.35 µM; T. cruzi beta-gal in NIH3T3, GalScreen luminescence, 90 h; AID 651739; hit rate 72% among 5,600;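 active means mean replicate inhibition above about 95% and at least 55% of replicates individually reaching it, limit read from the data; inconclusive means only one of the two criteria is met; inactive means neither criterion is met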
T cruzi growth-3: blocks T. cruzi growth in NIH3T3 host cells | shares compounds with T cruzi growth-1 | T. cruzi beta-gal in NIH3T3, GalScreen luminescence, 90 h | inhibition, % at 2.09 µM | hit rate 21% among 5,600;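 active means mean inhibition above about 95%, with at least 55% of replicates also reaching it, limit read from the data; inconclusive means meets just one of the two conditions; inactive means meets neither condition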;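 further: plate controls were neutral control median for no effect and positive control median for full effect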
NIH3T3 tox: cytotoxicity in mouse NIH/3T3 fibroblasts | shares compounds with T cruzi growth-1 | NIH/3T3 viability, CellTiter-Glo ATP luminescence, 90 h | cytotoxicity (signal decrease), % at 8.35 µM | hit rate 14% among 5,600 | AID 651742;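 active means mean signal decrease across replicates above about 35% based on untreated-well scatter, with enough replicates individually passing, limit read from the data; inconclusive means no rule stated though some were filed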;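 further: 0% = median of neutral control wells and 100% = median of positive control wells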
NIH3T3 tox 2: kills mouse NIH/3T3 fibroblasts. AID 651744. shares compounds with T cruzi growth-1. inhibition, % at 24.9 µM. hit rate 56% among 5,600. NIH/3T3 viability, CellTiter-Glo ATP luminescence, 90 h;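 active means mean loss of cell viability signal at or above a set limit, and enough replicates individually reaching it; inconclusive means meets only the mean limit or only the replicate share; inactive means meets neither condition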;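 further: 0% = median of neutral control wells and 100% = median of positive control wells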
The depositor's hits bear a star; ? = inconclusive; . = no result given.

SMILES | KDM4C inh | T cruzi growth-1 | IDH1 R132H inh | T cruzi growth-2 | T cruzi growth-3 | NIH3T3 tox | NIH3T3 tox 2
CCCNC(=O)C[C@@H]1C[C@H]2c3cc(NC(=O)Nc4ccc(OC)cc4)ccc3O[C@H]2[C@H](CO)O1 | -0.3 | 42.3 | 0.2 | . | . | . | .
C[C@@H]1CCCCO[C@H](CN(C)C(=O)Nc2ccccc2)[C@@H](C)CN([C@@H](C)CO)C(=O)c2cc(NC(=O)Cc3ccccc3)ccc2O1 | -0.1 | 20.8 | -0.6 | . | . | . | .
C[C@H](CO)N1C[C@H](C)[C@@H](CN(C)S(=O)(=O)c2ccc(F)cc2)Oc2ncc(/C=C/c3ccccc3)cc2C1=O | -2.6 | 85.0* | . | 102.6* | 48.6 | -1.4 | -1.3
COc1ccc(NC(=O)Nc2ccc3c(c2)C(=O)N([C@@H](C)CO)C[C@H](C)[C@H](CN(C)Cc2ccc(C(F)(F)F)cc2)OCCCC[C@@H](C)O3)cc1 | 2.6 | 96.0* | 0.0 | 104.8* | 101.9* | 15.8 | 6.5
N#C[C@@H]1N[C@H](CO)[C@H]1c1ccc(C#CC2CCCC2)cc1 | 0.6 | 90.8 | . | . | . | . | .
C[C@@H]1CN([C@H](C)CO)S(=O)(=O)c2ccc(C#Cc3ccc(F)cc3)cc2O[C@H]1CN(C)C(=O)c1ccccn1 | 2.7 | 87.7 | . | . | . | . | .
CN1CCN(C(=O)[C@@H]2[C@@H](CO)[C@@H]3Cn4c(cccc4=O)[C@H]2N3Cc2ccncc2)CC1 | 0.0 | 168.7* | . | 2.3 | 15.6 | -15.8 | -5.4
CCNC(=O)[C@@H]1[C@@H](CO)[C@@H]2Cn3c(ccc(-c4ccccc4)c3=O)[C@H]1N2C(=O)CC1CC1 | -3.1 | . | . | . | . | . | .
C[C@@H]1CN([C@@H](C)CO)C(=O)CCCn2nncc2CO[C@@H]1CN(C)C(=O)NC1CCCC1 | 0.3 | ? | 2.8 | 16.9 | 18.7 | 2.1 | -15.8
O=C(CC1CCOCC1)Nc1ccc(I)cc1 | . | . | 0.0 | . | . | . | .
COC(=O)c1ccccc1NC(=O)CSc1nc2c(c(C(F)(F)F)n1)CCCC2 | . | . | 0.0 | . | . | . | .
C[C@H](CO)N1C[C@H](C)[C@@H](CN(C)C(=O)Nc2cccc3ccccc23)OCCCC[C@H](C)Oc2ccc(NC(=O)c3ccccc3)cc2C1=O | -2.2 | 68.9 | . | . | . | . | .
C[C@@H]1CN([C@@H](C)CO)C(=O)Cc2cc(NC(=O)Nc3cccc4ccccc34)ccc2O[C@H]1CN(C)Cc1ccc2c(c1)OCO2 | -0.9 | 108.9* | 0.2 | 110.1* | 70.4 | 29.4 | -1.9
Cc1ccccc1-c1ccc([C@H]2[C@@H](CO)N3CCCCN(C(=O)c4cccnc4)C[C@H]23)cc1 | -1.0 | 99.1* | . | 97.0* | 47.4 | 17.8 | 9.4
COc1ccc(S(=O)(=O)N(C)C[C@@H]2Oc3cc(C#CC4CCCCC4)ccc3S(=O)(=O)N([C@H](C)CO)C[C@@H]2C)cc1 | -0.2 | 79.1 | . | . | . | . | .
C[C@H](CO)N1C[C@H](C)[C@H](CN(C)C(=O)Nc2ccc(F)cc2)Oc2cc(-c3cccc(C(=O)N(C)C)c3)ccc2S1(=O)=O | -0.7 | 17.6 | -0.1 | . | . | . | .
O=C(c1ccncc1)N1CC[C@H]2[C@H](CO)Nc3ccc(-c4ccc(F)cc4)cc3[C@H]21 | -1.5 | 98.7* | . | 94.2 | 34.3 | -12.1 | 3.0
C[C@H]1CN([C@@H](C)CO)C(=O)Cc2cc(N(C)C)ccc2O[C@@H]1CN(C)Cc1ccc2c(c1)OCO2 | 6.6 | 107.2* | 0.0 | 101.3* | 63.0 | 1.2 | 11.5
N#C[C@@H]1[C@@H](c2ccc(-c3cncnc3)cc2)[C@H](CO)N1C(=O)C1CCOCC1 | 2.1 | 99.6* | . | 10.2 | 9.1 | -9.8 | 0.9
CN(C)CCNc1nc2c(c(=O)n(C)c(=O)n2C)n1Cc1c(F)cccc1Cl | . | . | -0.1 | . | . | . | .
CN(C)C(=O)c1cccc(-c2ccc([C@H]3[C@@H](CO)N4CCCCN(C(=O)C5CCCC5)C[C@H]34)cc2)c1 | . | 102.6* | . | 98.2* | 91.6 | 3.2 | -2.8
O=C(CSc1nnnn1-c1cccc2ccccc12)c1ccc(O)c(O)c1 | . | . | 0.0 | . | . | . | .
CC(=O)c1ccc(NC(=O)CSc2nnc(-c3cccs3)n2-c2ccccc2)cc1 | . | . | 0.5 | . | . | . | .
CCCN(C)C[C@H]1Oc2cc(C#Cc3ccc(F)cc3)ccc2S(=O)(=O)N([C@@H](C)CO)C[C@H]1C | -2.1 | 17.2 | -1.2 | . | . | . | .
C[C@@H]1CN([C@H](C)CO)S(=O)(=O)c2ccc(C#CCN(C)C)cc2O[C@H]1CN(C)Cc1ccc2c(c1)OCO2 | 0.9 | 105.4* | -1.5 | 99.9* | 69.1 | 58.5* | 107.0*
SMILES | KDM4C inh | T cruzi growth-1 | IDH1 R132H inh | T cruzi growth-2 | T cruzi growth-3 | NIH3T3 tox | NIH3T3 tox 2
C[C@@H]1CCCCO[C@H](CN(C)Cc2ccc(C(F)(F)F)cc2)[C@@H](C)CN([C@H](C)CO)C(=O)c2cc(NC(=O)Nc3ccc4c(c3)OCO4)ccc2O1 | -1.5 | 79.6 | 0.9 | . | . | . | .
CC=Cc1ccc2n(c1=O)C[C@H]1[C@H](CO)[C@@H](C(=O)Nc3ccccc3)[C@@H]2N1C(=O)CC (mixture of isomers) | 0.2 | 8.6 | . | . | . | . | .
CCS(=O)(=O)N1CCCCN2[C@H](CO)[C@@H](c3ccc(C#Cc4ccccc4OC)cc3)[C@H]2C1 | -1.5 | 121.7* | . | 100.5* | 50.6 | 45.4* | 85.3*
Cc1ccsc1/C=N/NC(=O)CCCCCCC(=O)O | . | . | 0.0 | . | . | . | .
CCCC#Cc1ccc([C@@H]2[C@@H](C#N)N(C(=O)C3CCCC3)[C@H]2CO)cc1 | 2.2 | 102.2* | . | 96.3* | 102.2* | 23.6 | 38.7*
CC(=O)Oc1ccc(C(=O)Nc2ccc(S(=O)(=O)Nc3nccs3)cc2)cc1 | . | . | -0.4 | . | . | . | .
C[C@@H]1CN([C@H](C)CO)C(=O)c2cc(NC(=O)Nc3ccc4c(c3)OCO4)ccc2O[C@@H]1CN(C)Cc1ccc(C(=O)Nc2ccccc2N)cc1 | -0.5 | 63.5 | . | . | . | . | .
COc1cccc(C(=O)Nc2ccc3c(c2)OC[C@H](C)N(CCc2ccccc2)C[C@@H](C)[C@H](OC)CN(C)C3=O)c1 | 1.6 | 108.2* | -0.2 | 101.3* | 70.7 | 7.8 | 10.1
O=C(CSc1nnc(-c2ccccc2O)n1-c1ccccc1)NC1CCCCC1 | . | . | 0.1 | . | . | . | .
COc1ccc(NC(=O)CSc2nc(C)cc(C(F)(F)F)n2)c([N+](=O)[O-])c1 | . | . | -0.1 | . | . | . | .
CS(=O)(=O)N(CC(=O)Nc1cc(C(F)(F)F)ccc1Cl)c1ccccc1 | . | . | -0.3 | . | . | . | .
Cc1nc(SCC(=O)Nc2ccccc2)n[nH]1 | . | . | 0.2 | . | . | . | .
